According to ChEMBL document CHEMBL4513216, “Probing the Open Global Health Chemical Diversity Library for Multistage-Active Starting Points for Next-Generation Antimalarials” (ACS Infect Dis, 2020):

Experiment: Toxicity liver stage against HepG2, at 10uM
Assay type: cell-based
Set-up: test concentration 10 uM, cell line HepG2-A16-CD81EGFP
Conditions: human, HepG2-A16-CD81EGFP cells; read-out: INHIBITION
Method in brief: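 Uninfected HepG2-A16-CD81EGFP cells, 3 × 10^3 per well, 1536-well, plated on prespotted compound at 10 μM final, parasite-free screening media added to match infected plates; puromycin 10 μM positive, DMSO 0.5% negative; run in parallel with 48 h PbLuc assay at 37 °C, 5% CO2; viability by CellTiter-Glo luminescence, normalized to controls.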

Row | SMILES | cytotoxicity at 10 µM
1 | CC(=O)N1CC[C@H]2CC(=O)N(CCc3c[nH]cn3)CC[C@H]2C1 | -2.77%
2 | Cc1ccc(C)c(-n2ncc(C(=O)N(C)CCc3ccccn3)c2N)c1 | -1.57%
3 | Cc1nn(-c2ccc(C(=O)O)cc2)c2c1C(c1cccs1)SCC(=O)N2 (configuration not stated) | -0.607%
4 | Cc1ccc(S(=O)(=O)NCCNc2cc(-n3cccc3)ncn2)c(C)c1 | -0.817%
5 | Cn1nccc1-c1ccc2nc(C3CCNCC3)nn2c1 | 10.3%
6 | O=C(c1ccoc1)N1CCc2ncc(Cn3cccn3)n2CC1 | 6.9%
7 | CCOC(=O)Cn1cccc(S(=O)(=O)N2CCCC2)c1=O | 13.4%
8 | Cc1csc([C@@H]2C[C@@H]3CCN(Cc4cnn(C)c4)C[C@H]3O2)n1 | -4.87%
9 | Cn1cc(CN2CCC3(CCCN(Cc4ccccn4)C3)CC2)cn1 | -6.54%
10 | O=C(Cn1nc(C(F)(F)F)c(Cl)c1C1CC1)NN1CCOCC1 | 5.01%
11 | CC(CN1CCOCC1)n1cncc1-c1cnn(Cc2ccccc2)c1 (configuration not stated) | 6.33%
12 | CS(=O)(=O)N1CC(c2ccnc(Nc3ccccn3)n2)C1 | 13.8%
13 | Fc1ccccc1Oc1nccnc1C1CCCN(C2CCOCC2)C1 (configuration not stated) | -9.4%
14 | c1c[nH]c(CN2CCCC(Cc3ccc(NC4CCCC4)nn3)C2)n1 (configuration not stated) | -3.95%
15 | Cc1cc(CCC2CN(CC3(O)CCCCC3)CCO2)ncn1 (configuration not stated) | 2.97%
16 | O=C(c1cc[nH]n1)N1CCC(c2cc(Nc3ccccn3)n[nH]2)CC1 | -37.1%
17 | OCCN1CCCC(c2nccnc2Oc2ccccc2)C1 (configuration not stated) | -25.5%
18 | Cc1nn(C)cc1C(=O)N1CCCC(n2nnc3cc(F)ccc32)C1 (configuration not stated) | -11%
19 | Cc1ccc(=O)n(CC2(O)CCN(Cc3cnn(C)c3)CC2)n1 | 3.12%

Row | SMILES | cytotoxicity at 10 µM
20 | Cc1ccc(CN(C)C(=O)c2cc3c(c(S(N)(=O)=O)c2)CCC3)o1 | -52.5%
21 | COc1cc(NCC(=O)NC(C)(C#N)C(C)C)cc(OC)c1OC (configuration not stated) | -7.33%
22 | Cc1cc(N(C)C)nc(N(C)Cc2csc(C)n2)n1 | 7.06%
23 | CC(Cc1ccco1)NS(=O)(=O)N1CCCCC1 (configuration not stated) | -0.867%
24 | CC(O)CCN(C)C(=O)Nc1cccc(F)c1 (configuration not stated) | -6.16%
25 | Cc1nc(C)n(CC2CCCN2Cc2cn3ccccc3c2C#N)n1 (configuration not stated) | 2.8%
26 | COc1ccc(CN2CCCC(n3cccn3)C2)c(Cl)c1OC (configuration not stated) | 4.48%
27 | N#Cc1ccc(Cn2cncn2)c(F)c1 | -1.49%
28 | Cc1ccc(CN(C)C(=O)NCC(C)(C)S(C)(=O)=O)s1 | 15.6%
29 | N#Cc1cc(F)ccc1NCC1CCS(=O)(=O)CC1 | 2.02%
30 | CCCN(C(=O)CN1CCN(CC(C)O)CC1)C1=CCCCC1 (configuration not stated) | 4.13%
31 | COC(=O)C1CCN(C(=O)Cn2nc(C)nc2-c2ccccc2)CC1 | -0.159%
32 | Cc1cnn(CCNCC(=O)N2CCN(c3ccccc3)CC2)c1 | -6.74%
33 | CC(CNC(=O)NCc1ccoc1)N1CCc2sccc2C1 (configuration not stated) | -4.8%
34 | CN(CC(=O)NCC(CCO)c1ccccc1)C(=O)OC(C)(C)C (configuration not stated) | -6.58%
35 | CCc1[nH]c(C2(N)CCCCC2)nc(=O)c1C | 7.61%
36 | OCCN(Cc1cccnc1)c1ccc(Cl)cn1 | 31.9%
37 | Cc1ccc(CNC(=O)C2CCN(C(=O)c3ccccc3)CC2)n1C | 1.2%
38 | CCC(=O)NCc1ccccc1Cn1ccnc1 | -1.21%

Row | SMILES | cytotoxicity at 10 µM
39 | COc1c(CNCc2ccccc2CO)c(C)nn1C | 1.04%
40 | CC(=O)N(C)CC(=O)NC1(c2ccc(Cl)c(Cl)c2)CC1 | -5.57%
41 | Cc1nn(CCO)c(C)c1CNC1CCc2c(F)cccc21 (configuration not stated) | 4.59%
42 | CC(C)COCCC(=O)Nc1ccc2oc(=O)n(CCN(C)C)c2c1 | -7.59%
43 | CCN(CC)S(=O)(=O)N1CCCC1CC(=O)c1cccs1 (configuration not stated) | 3.62%
44 | COc1ccc(C)cc1CC(=O)NC1(C#N)CCOCC1 | 6.18%
45 | c1cncc(CN(Cc2ccc3c(c2)OCCO3)CC2CCCO2)c1 (configuration not stated) | 1.22%
46 | CC1CCN(C)c2ccccc2N1C(=O)c1ccc(=O)n(C)c1 (configuration not stated) | -0.117%
47 | Cc1ncccc1C(=O)Nc1cccc2c1C(=O)NC2 | 1.85%
48 | CC(C)C(=O)NCCNC(=O)C(C)OCC(F)(F)F (configuration not stated) | -5.56%
49 | O=C(NCC(O)c1ccccc1C(F)(F)F)c1cccnc1 (configuration not stated) | -2.9%
50 | Cc1cccn2cc(CN3CCCC(c4ccn[nH]4)C3)nc12 (configuration not stated) | -5.95%
51 | CCOc1ccc(C(F)(F)F)cc1NC(=O)N1CCC(C(N)=O)CC1 | 0.425%
52 | CC(C)COC(C)C(=O)N1CCCCCC1 (configuration not stated) | 1.31%
53 | OCCOc1cc(F)ccc1NCc1nc(-c2ccoc2)no1 | -46.9%
54 | CC(C)CCN(C)C(=O)c1cnc2c(cnn2CC(C)C)c1 | -0.0554%
55 | CC(C)c1cc(C(=O)NCC(O)C2CCOCC2)nn1C(C)(C)C (configuration not stated) | -9.55%
56 | Cn1cc(NC(=O)Cc2ccccc2Br)cc1C(N)=O | -1%
57 | O=C(COCC1CC1)Nc1ncccc1I | 22.5%
